Laboratory results taken from ChEMBL document CHEMBL4622983, “Structure-Activity Relationship Studies of α-Ketoamides as Inhibitors of the Phospholipase A and Acyltransferase Enzyme Family” (J Med Chem, 2020).
Activity calls are given as the source filed them. The calls are words filed in the database; no cut-off is given here.

What was measured:
[1] = target: Cytosolic phospholipase A2 delta (Homo sapiens) (UniProt Q86XP0); experiment: Inhibition of human PLA2G4D expressed in HEK293T cell lysates at 10 uM preincubated for 30 mins followed by FP-TAMRA addition and measured after 20 mins by SDS-PAGE based competitive ABPP analysis; assay type: cell-free; settings: HEK-293T
Summary of the method: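 hPLA2G4B, C or D-overexpressing membrane lysate (1 μg/μL) preincubated with inhibitor for 30 min at rt. FP-TAMRA 500 nM added for 20 min at rt. In-gel fluorescence after SDS-PAGE, normalized to Coomassie.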

[2] = target: T1, Phospholipase A and acyltransferase 2 (Homo sapiens) (UniProt Q9NWW9); experiment: Inhibition of full-length C-terminal FLAG-tagged human PLAAT2 expressed in human U2OS cells assessed as reduction in absolute N-oleoylethanolamine level at 10 uM incubated for 4 hrs by LC-MS/MS analysis; assay type: cell-based
T1 sequence (whole entry): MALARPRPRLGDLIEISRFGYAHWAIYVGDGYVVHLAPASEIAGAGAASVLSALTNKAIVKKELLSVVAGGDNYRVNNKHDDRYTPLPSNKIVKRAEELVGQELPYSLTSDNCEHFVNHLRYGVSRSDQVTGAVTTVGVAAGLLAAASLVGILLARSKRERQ
Summary of the method: (§1)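 U2OS cells transfected with PLAAT2, PLAAT5 or empty vector (PEI, 1:5 plasmid/PEI). At 24 h, switched to serum-free medium with 10 μM compound (0.1% DMSO) or DMSO for 4 h at 37 °C. Pellets extracted with MTBE against deuterated internal standards. NAEs, 2-AG and free fatty acids quantified by LC–MS/MS, normalized to live cell count. Four biological replicates; one-way ANOVA.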

[3] = target: Diacylglycerol lipase-beta (Mus musculus) (UniProt Q91WC9); experiment: Inhibition of mouse brain membrane DAGLbeta assessed as enzyme remaining activity at 10 uM preincubated for 30 mins followed by MB064 or FP-TAMRA addition and measured after 15 mins by SDS-PAGE based ABPP analysis relative to control; assay type: cell membranes
Summary of the method: (§2)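 Mouse brain membrane proteome (2 μg/μL) preincubated with 10 μM inhibitor for 30 min at rt. Then MB064 250 nM or FP-TAMRA 500 nM for 15 min at rt. Resolved on 10% SDS-PAGE, fluorescence normalized to Coomassie. Reported as % remaining activity ± SD, n = 3.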

[4] = target: T1, Phospholipase A and acyltransferase 2 (Homo sapiens); experiment: Inhibition of full-length C-terminal FLAG-tagged human PLAAT2 expressed in human U2OS cells assessed as reduction in 2-AG level at 10 uM incubated for 4 hrs by LC-MS/MS analysis; assay type: cell-based; summary of the method: as §1
[5] = target: T2, Phospholipase A and acyltransferase 5 (Homo sapiens) (UniProt Q96KN8); experiment: Inhibition of full-length C-terminal FLAG-tagged human PLAAT5 expressed in human U2OS cells assessed as reduction in arachidonic acid level at 10 uM incubated for 4 hrs by LC-MS/MS analysis; assay type: cell-based; summary of the method: as §1
T2 sequence (whole entry): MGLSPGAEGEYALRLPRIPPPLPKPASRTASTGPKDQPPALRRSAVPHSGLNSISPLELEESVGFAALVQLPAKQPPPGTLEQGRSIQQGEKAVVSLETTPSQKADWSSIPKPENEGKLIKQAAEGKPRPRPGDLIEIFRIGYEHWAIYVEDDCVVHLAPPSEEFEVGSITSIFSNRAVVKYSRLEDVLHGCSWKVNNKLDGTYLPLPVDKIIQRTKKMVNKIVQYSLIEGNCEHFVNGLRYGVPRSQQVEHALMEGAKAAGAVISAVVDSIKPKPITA

U2OS [6] = experiment: Inhibition of serine hydrolase in human U2OS cytosolic fraction at 10 uM preincubated for 30 mins followed by FP-TAMRA addition and measured after 15 mins by SDS-PAGE based competitive ABPP analysis
Summary of the method: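 U2OS cytosol or membrane lysate at 2.5 μg/μL, pretreated with inhibitor or DMSO vehicle for 30 min at rt. Probe then added for 15 min at rt: MB064 at 2 μM or FP-TAMRA at 500 nM. Samples denatured in Laemmli buffer and resolved by SDS-PAGE. In-gel fluorescence scanned at Cy3/Cy5 settings and normalized to Coomassie staining.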

U2OS [7] = experiment: Inhibition of serine hydrolase in human U2OS cell membrane fraction at 10 uM preincubated for 30 mins followed by FP-TAMRA addition and measured after 15 mins by SDS-PAGE based competitive ABPP analysis
Summary of the method: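 U2OS membrane lysate (2.5 μg/μL) preincubated with inhibitor for 30 min at rt. FP-TAMRA 500 nM added for 15 min at rt. SDS-PAGE with in-gel fluorescence normalized to Coomassie.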

[8] = target: T1, Phospholipase A and acyltransferase 2 (Homo sapiens); experiment: Inhibition of full-length C-terminal FLAG-tagged human PLAAT2 expressed in human U2OS cells assessed as reduction in arachidonic acid level at 10 uM incubated for 4 hrs by LC-MS/MS analysis; assay type: cell-based; summary of the method: as §1
U2OS [9] = experiment: Downregulation of N-linoleoylethanolamine level in human U2OS cells at 10 uM after 4 hrs by LC-MS/MS analysis; assay type: functional, cell-based; summary of the method: as §1
[10] = target: T2, Phospholipase A and acyltransferase 5 (Homo sapiens); experiment: Inhibition of full-length C-terminal FLAG-tagged human PLAAT5 expressed in human U2OS cells assessed as reduction in absolute N-eicosapentaenoylethanolamine level at 10 uM incubated for 4 hrs by LC-MS/MS analysis; assay type: cell-based; summary of the method: as §1
[11] = target: Diacylglycerol lipase-alpha (Mus musculus) (UniProt Q6WQJ1); experiment: Inhibition of mouse brain membrane DAGLalpha assessed as enzyme remaining activity at 10 uM preincubated for 30 mins followed by MB064 or FP-TAMRA addition and measured after 15 mins by SDS-PAGE based ABPP analysis relative to control; assay type: cell membranes; summary of the method: as §2
[12] = target: Monoacylglycerol lipase ABHD6 (Mus musculus) (UniProt Q8R2Y0); experiment: Inhibition of mouse brain membrane ABHD6 assessed as enzyme remaining activity at 10 uM preincubated for 30 mins followed by MB064 or FP-TAMRA addition and measured after 15 mins by SDS-PAGE based ABPP analysis relative to control; assay type: cell membranes; summary of the method: as §2
[13] = target: T1, Phospholipase A and acyltransferase 2 (Homo sapiens); experiment: Inhibition of full-length C-terminal FLAG-tagged human PLAAT2 expressed in human U2OS cells assessed as reduction in absolute N-palmitoylethanolamine level at 10 uM incubated for 4 hrs by LC-MS/MS analysis; assay type: cell-based; summary of the method: as §1
[14] = target: Fatty-acid amide hydrolase 1 (Mus musculus) (UniProt O08914); experiment: Inhibition of mouse brain membrane FAAH assessed as enzyme remaining activity at 10 uM preincubated for 30 mins followed by MB064 or FP-TAMRA addition and measured after 15 mins by SDS-PAGE based ABPP analysis relative to control; assay type: cell membranes; summary of the method: as §2
[15] = target: T2, Phospholipase A and acyltransferase 5 (Homo sapiens); experiment: Inhibition of full-length C-terminal FLAG-tagged human PLAAT5 expressed in human U2OS cells assessed as reduction in absolute N-palmitoleoylethanolamine level at 10 uM incubated for 4 hrs by LC-MS/MS analysis; assay type: cell-based; summary of the method: as §1

Diacylglycerol lipase-alpha (Mus musculus), sequence (Q6WQJ1 whole entry): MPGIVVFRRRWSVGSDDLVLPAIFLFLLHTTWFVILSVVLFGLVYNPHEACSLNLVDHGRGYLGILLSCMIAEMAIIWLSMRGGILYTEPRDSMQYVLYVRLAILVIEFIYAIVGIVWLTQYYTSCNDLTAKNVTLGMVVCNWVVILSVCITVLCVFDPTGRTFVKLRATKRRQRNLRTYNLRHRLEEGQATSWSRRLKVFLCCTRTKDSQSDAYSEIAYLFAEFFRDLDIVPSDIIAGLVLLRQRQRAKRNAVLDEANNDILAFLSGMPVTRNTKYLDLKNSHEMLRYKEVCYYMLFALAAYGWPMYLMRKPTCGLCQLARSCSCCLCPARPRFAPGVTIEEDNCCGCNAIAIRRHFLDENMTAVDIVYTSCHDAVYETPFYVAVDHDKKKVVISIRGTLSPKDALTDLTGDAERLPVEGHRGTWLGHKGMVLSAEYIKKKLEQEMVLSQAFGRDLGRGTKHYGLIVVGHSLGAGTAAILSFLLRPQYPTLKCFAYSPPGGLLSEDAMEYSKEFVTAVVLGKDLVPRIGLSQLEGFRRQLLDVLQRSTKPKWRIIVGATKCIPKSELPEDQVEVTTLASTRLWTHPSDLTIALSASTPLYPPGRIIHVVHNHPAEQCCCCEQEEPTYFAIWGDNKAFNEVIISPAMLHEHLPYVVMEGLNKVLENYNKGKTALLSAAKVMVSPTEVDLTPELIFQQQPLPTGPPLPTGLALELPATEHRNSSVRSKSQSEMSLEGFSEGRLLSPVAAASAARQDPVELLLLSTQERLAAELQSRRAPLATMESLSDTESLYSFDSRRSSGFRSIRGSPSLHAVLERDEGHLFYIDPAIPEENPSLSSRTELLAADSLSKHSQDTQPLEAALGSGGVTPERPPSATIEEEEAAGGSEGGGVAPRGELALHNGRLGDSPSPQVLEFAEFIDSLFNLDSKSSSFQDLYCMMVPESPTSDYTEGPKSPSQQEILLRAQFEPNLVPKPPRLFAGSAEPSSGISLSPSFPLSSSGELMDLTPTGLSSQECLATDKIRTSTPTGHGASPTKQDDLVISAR
Diacylglycerol lipase-beta (Mus musculus), sequence (Q91WC9 whole entry): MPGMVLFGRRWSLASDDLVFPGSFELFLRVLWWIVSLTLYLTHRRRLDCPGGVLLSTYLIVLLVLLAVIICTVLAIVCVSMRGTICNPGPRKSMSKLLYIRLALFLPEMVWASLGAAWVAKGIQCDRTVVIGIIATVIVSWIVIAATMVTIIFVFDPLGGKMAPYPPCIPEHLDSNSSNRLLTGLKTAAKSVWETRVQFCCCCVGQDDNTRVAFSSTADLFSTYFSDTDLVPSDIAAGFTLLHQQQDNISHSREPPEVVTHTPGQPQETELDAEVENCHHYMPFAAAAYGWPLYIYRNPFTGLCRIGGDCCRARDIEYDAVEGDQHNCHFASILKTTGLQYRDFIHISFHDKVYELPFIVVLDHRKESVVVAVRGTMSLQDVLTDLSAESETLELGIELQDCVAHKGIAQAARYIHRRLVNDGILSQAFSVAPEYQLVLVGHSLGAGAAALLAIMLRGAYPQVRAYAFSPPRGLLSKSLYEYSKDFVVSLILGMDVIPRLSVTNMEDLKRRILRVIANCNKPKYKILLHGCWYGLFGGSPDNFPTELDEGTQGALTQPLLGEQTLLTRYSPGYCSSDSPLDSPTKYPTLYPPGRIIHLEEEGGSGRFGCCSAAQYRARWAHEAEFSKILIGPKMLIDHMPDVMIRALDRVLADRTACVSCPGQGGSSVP
Monoacylglycerol lipase ABHD6 (Mus musculus), sequence (Q8R2Y0 whole entry): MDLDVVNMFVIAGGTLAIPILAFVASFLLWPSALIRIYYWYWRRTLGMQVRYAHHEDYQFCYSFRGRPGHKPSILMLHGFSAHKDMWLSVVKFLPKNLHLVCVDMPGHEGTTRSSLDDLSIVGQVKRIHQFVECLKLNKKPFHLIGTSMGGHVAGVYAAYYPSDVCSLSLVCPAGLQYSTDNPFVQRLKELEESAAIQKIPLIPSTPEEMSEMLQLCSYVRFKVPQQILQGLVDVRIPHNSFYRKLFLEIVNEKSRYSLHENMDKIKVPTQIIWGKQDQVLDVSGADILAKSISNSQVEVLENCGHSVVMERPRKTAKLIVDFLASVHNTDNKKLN
Cytosolic phospholipase A2 delta (Homo sapiens), sequence (Q86XP0 whole entry): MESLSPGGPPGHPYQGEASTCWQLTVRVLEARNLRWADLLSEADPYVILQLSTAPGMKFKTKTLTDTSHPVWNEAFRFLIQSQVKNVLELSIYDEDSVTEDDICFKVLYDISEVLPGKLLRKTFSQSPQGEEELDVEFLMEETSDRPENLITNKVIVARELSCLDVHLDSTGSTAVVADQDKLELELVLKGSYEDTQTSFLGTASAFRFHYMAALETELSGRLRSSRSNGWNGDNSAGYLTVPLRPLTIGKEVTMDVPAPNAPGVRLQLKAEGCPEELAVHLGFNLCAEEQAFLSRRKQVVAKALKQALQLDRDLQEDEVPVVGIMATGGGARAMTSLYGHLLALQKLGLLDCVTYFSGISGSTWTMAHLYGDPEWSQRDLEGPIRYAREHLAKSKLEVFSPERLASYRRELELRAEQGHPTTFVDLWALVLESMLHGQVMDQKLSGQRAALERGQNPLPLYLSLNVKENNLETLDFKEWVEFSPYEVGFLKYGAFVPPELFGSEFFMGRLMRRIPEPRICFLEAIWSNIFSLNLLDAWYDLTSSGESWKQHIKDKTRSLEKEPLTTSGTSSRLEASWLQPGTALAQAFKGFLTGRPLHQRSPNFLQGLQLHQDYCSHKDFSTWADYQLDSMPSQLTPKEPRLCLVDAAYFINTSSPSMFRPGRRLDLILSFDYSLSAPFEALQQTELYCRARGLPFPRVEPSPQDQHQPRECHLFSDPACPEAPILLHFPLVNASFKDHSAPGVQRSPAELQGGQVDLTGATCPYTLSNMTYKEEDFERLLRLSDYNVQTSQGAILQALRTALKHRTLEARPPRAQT
Fatty-acid amide hydrolase 1 (Mus musculus), sequence (O08914 whole entry): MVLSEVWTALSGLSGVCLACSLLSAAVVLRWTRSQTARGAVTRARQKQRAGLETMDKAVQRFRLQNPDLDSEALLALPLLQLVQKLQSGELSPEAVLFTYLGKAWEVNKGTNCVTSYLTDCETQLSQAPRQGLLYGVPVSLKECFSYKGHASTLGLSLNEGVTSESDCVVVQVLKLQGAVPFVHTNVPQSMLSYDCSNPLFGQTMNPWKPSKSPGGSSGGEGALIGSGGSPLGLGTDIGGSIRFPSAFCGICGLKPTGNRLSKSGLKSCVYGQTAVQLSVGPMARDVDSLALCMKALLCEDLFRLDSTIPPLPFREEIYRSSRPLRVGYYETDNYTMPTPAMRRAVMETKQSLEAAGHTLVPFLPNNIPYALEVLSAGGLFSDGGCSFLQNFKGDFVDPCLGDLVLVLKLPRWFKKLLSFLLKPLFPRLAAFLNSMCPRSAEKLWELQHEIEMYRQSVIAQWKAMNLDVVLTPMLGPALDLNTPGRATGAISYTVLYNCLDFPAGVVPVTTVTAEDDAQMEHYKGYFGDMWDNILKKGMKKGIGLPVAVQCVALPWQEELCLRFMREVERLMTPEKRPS

inhibition [1]: inactive | inhibition [2]: Active | Activity [3]: 83% | inhibition [4]: inactive | inhibition [5]: inactive | inhibition (U2OS [6]): inactive | inhibition [8]: inactive | inhibition [10]: Active | Activity [11]: 97% | Activity [12]: 92% | inhibition [13]: Active | Activity [14]: 108% | inhibition [15]: Active
SMILES: O=C(CCCc1ccccc1)C(=O)NCCc1ccc(Oc2ccccc2)cc1
inhibition (U2OS [7]): inactive | inhibition (U2OS [9]): inactive
